Data published in ChEMBL document CHEMBL1126298, “New triazine derivatives as potent modulators of multidrug resistance” (1992).

Legend:
KB [1] = experiment: Percent of cell viability remaining after incubating the cells with the modulator alone; assay type: functional, Homo sapiens; set-up: concentration or dose not given beside the values
In short: (§1)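 Cells were grown with modulator alone for 4 days under the same conditions as the chemosensitivity assay, and read by MTT. Viability = (absorbance with modulator/absorbance of control cells) × 100. "tox" marks viability below 25%.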

KB [2] = experiment: Compound was evaluated for the in vitro activity in KB-A1 cell line. Activity expressed as fold reversion (Ratio of IC50(adriamycin alone) / IC50(adriamycin + modulator) at a concentration of 5 uM; assay type: functional, Homo sapiens
In short: (§2)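 Human epidermoid KB-A1 cells (Pgp-overexpressing) were grown in RPMI 1640 with 10% FCS and 10 mM HEPES (pH 7.4). They were exposed for 4 days to adriamycin (nine graded concentrations, in triplicate) with or without 5 μM modulator. IC50 was read by the MTT assay. Fold reversion = IC50(ADR alone)/IC50(ADR + modulator).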

KB [3] = experiment: Increase in adriamycin uptake in modulator-treated cells relative to untreated KB-A1 cells at a concentration of 5 uM; assay type: functional, Homo sapiens
In short: (§3)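 DC-3F/AD or KB-A1 cells (5 × 10⁶/mL) were incubated at 37 °C for 5 h with 50 μM adriamycin plus modulator (2.5–10 μM range). ADR fluorescence of 10 000 cells was read by flow cytometry at 4 °C with 488 nm argon-laser excitation. The value is the increase in mean fluorescence of treated cells over untreated cells.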

DC3F/AD [4] = experiment: In vitro activity in DC-3F/AD cell line(Ratio of IC50(actinomycin D alone) / IC50(actinomycin D + modulator) at a concentration of 5 uM
DC3F/AD [5] = experiment: Percent of cell viability remaining after incubating the cells with the modulator alone a concentration of 5 uM; assay type: functional, Cricetulus griseus; in short: as §1
DC3F/AD [6] = experiment: (§4) Increase in adriamycin uptake in modulator-treated cells relative to untreated cells at a concentration of 5 uM; assay type: functional, Cricetulus griseus; in short: as §3
DC3F/AD [7] = experiment: Increase in adriamycin uptake in modulator-treated cells relative to untreated cells at a concentration of 10 uM; assay type: functional, Cricetulus griseus; in short: as §3
Cricetinae gen. sp. [8] = experiment: (§5) Percent of cell viability remaining after incubating the cells with the modulator alone at a concentration of 10 uM; assay type: functional, Cricetulus griseus; in short: as §1
DC3F/AD [9] = experiment: In vitro activity in DC-3F/AD cell line Ratio of IC50(actinomycin D alone) / IC50(actinomycin D + modulator) at a concentration of 10 uM
DC3F/AD [10] = experiment: as §5; assay type: functional, Cricetulus griseus; in short: as §1
P388 [11] = experiment: Antitumor activity of vincristine against P388 leukemia cell line in mice at a dose of 100 mg/kg.; assay type: functional, Mus musculus
KB [12] = experiment: In vitro activity in KB-A1 cell line activity expressed as fold reversion (Ratio of IC50(adriamycin alone) / IC50(adriamycin + modulator) at a concentration of 5 uM; assay type: functional, Homo sapiens; in short: as §2
P388 [13] = experiment: Antitumor activity of vincristine against P388 leukemia cell line in mice at a dose of 50 mg/kg.; assay type: functional, Mus musculus
DC3F/AD [14] = experiment: Percent of cell viability remaining after incubating with a 10 uM concentration; assay type: functional, Cricetulus griseus; in short: as §1
KB [15] = experiment: Compound was evaluated for the in vitro activity in KB-A1 cell line)Activity expressed as fold reversion (Ratio of IC50(adriamycin alone) / IC50(adriamycin + modulator) at a concentration of 5 uM; assay type: functional, Homo sapiens; in short: as §2
Cricetinae gen. sp. [16] = experiment: Compound was evaluated for in vitro activity in DC-3F/AD cell line(Ratio of IC50(actinomycin D alone) / IC50(actinomycin D + modulator) at a concentration of 5 uM
DC3F/AD [17] = experiment: Percent of cell viability remaining after incubating the cells with the modulator alone at a concentration of 5 uM; assay type: functional, Cricetulus griseus; in short: as §1
DC3F/AD [18] = experiment: Compound was evaluated for in vitro activity in DC-3F/AD cell line (Ratio of IC50(actinomycin D alone) / IC50(actinomycin D + modulator) at a concentration of 5 uM
P388 [19] = experiment: Antitumor activity of vincristine against P388 leukemia cell line in mice at a dose of 50 mg/kg; assay type: functional, Mus musculus
P388 [20] = experiment: Antitumor activity of vincristine against P388 leukemia cell line in mice at a dose of 100 mg/kg; assay type: functional, Mus musculus
KB [21] = experiment: as §4; assay type: functional, Homo sapiens; in short: as §3
P388/VCR [22] = experiment: Antitumor activity of vincristine against P388/VCR leukemia in mice at a dose of 100 mg/kg.; assay type: functional, Mus musculus
P388/VCR [23] = experiment: Antitumor activity of vincristine against P388/VCR leukemia in mice at a dose of 50 mg/kg.; assay type: functional, Mus musculus
P388/VCR [24] = experiment: Antitumor activity of vincristine against P388/VCR leukemia in mice at a dose of 50 mg/kg; assay type: functional, Mus musculus
P388/VCR [25] = experiment: Antitumor activity of vincristine against P388/VCR leukemia in mice at a dose of 100 mg/kg; assay type: functional, Mus musculus

Structure (SMILES)	Viability (KB [1]) [%]	Increase (KB [3])	Fold reversion (DC3F/AD [4])	Viability (DC3F/AD [5]) [%]	Increase (DC3F/AD [6])	Increase (DC3F/AD [7])	Fold reversion (DC3F/AD [9])	T/C (P388 [11]) [%]	Fold reversion (KB [12])	T/C (P388 [13]) [%]	Viability (DC3F/AD [14]) [%]	further results
C=CCNc1nc(NCC=C)nc(N2CCN(CC3c4ccccc4CCc4ccccc43)CC2)n1	121	29.7	464	84	17.6	24.5	1832					Fold reversion (KB [2]): 63; Viability (Cricetinae gen. sp. [8]): 70%
C=CCNc1nc(NCC=C)nc(N2CCC(NCC3c4ccccc4N(C)S(=O)(=O)c4cc(Cl)ccc43)CC2)n1 (stereo unspecified)	92	39.8	2804	91	22.8	24.1	9570	173	147	177		Of viability (DC3F/AD [10]): 77%
C=CCNc1nc(Cl)nc(N2CCC(NCC3c4ccccc4CCc4ccccc43)CC2)n1	63	33.8	850	96	21.6	27.5	2205				96	Fold reversion (KB [15]): 236
C=CCNc1nc(NCC)nc(N2CCC(NCC3c4ccccc4COc4ccccc43)CC2)n1 (stereo unspecified)	101	38.8		76	18	21.8	2630	180	229	196	86	Fold reversion (Cricetinae gen. sp. [16]): 1327
C=CCNc1nc(NCC=C)nc(N2CCN(C(c3ccc(F)cc3)c3ccc(F)cc3)CC2)n1.CS(=O)(=O)O			112		7.3	17.9	235				63	Viability (DC3F/AD [17]): 65%
COc1ccc(CCN(C)CCCC(C#N)(c2ccc(OC)c(OC)c2)C(C)C)cc1OC (stereo unspecified)	75	13.4		43	2.6	7.5	34				39	Fold reversion (KB [2]): 26; Fold reversion (DC3F/AD [18]): 3
C=CCNc1nc(NCC=C)nc(N2CCC(NCC3c4ccccc4COc4ccccc43)CC2)n1 (stereo unspecified)	106	53.7	1932	82	25.5	25.3	5344				78	Fold reversion (KB [2]): 274; T/C (P388 [19]): 196%; T/C (P388 [20]): 191%
C=CCNc1nc(NCCC)nc(N2CCC(NCC3c4ccccc4CCc4ccccc43)CC2)n1	55		2753	85	27.3	24.9	4455	176	221	179	42	Increase (KB [21]): 51.3
C=CCNc1nc(NCC=C)nc(N2CCC(NC(c3ccccc3)c3ccccc3)CC2)n1			905		25.9	40	1828				61	Viability (DC3F/AD [17]): 75%
C=CCNc1nc(NCCC)nc(N2CCC(NCC(c3ccccc3)c3ccccc3)CC2)n1	93	51.5	965	77	26	34.2	2356	177	236	176	66	T/C (P388/VCR [22]): 163%; T/C (P388/VCR [23]): 167%
C=CCNc1nc(NC)nc(N2CCC(NCC3c4ccccc4COc4ccccc43)CC2)n1 (stereo unspecified)	107	35	600	54	16.8	21.5	2203	163	183	181	75	T/C (P388/VCR [23]): 170%
C=CCNc1nc(NCC=C)nc(N2CCC(NCC(c3ccc(F)cc3)c3ccc(F)cc3)CC2)n1	75	56.5		78	26.1	35.6	2564	157	168		62	T/C (P388/VCR [24]): 176%; Fold reversion (DC3F/AD [18]): 918; T/C (P388 [19]): 168%; T/C (P388/VCR [25]): 185%
